Assay results taken from PMC9201701 (RSC Advances, 2022).
Entries after “also recorded” stand apart in the source; their conditions may differ.

Assays:
[1] = test system: HCT-116; assay: MTT cytotoxicity assay, HCT-116; type: cell-based, human; settings: for IC50: Homo sapiens, HCT-116, 72 h, read-out: Cytotoxicity IC50, HCT-116; for Cytotoxicity IC50, HCT-116: 72 hours, MTT assay
[2] = test system: HT-29; assay: MTT cytotoxicity assay, HT-29; type: cell-based, human; settings: for Cytotoxicity IC50, HT-29: 72 hours, MTT assay; for IC50: Homo sapiens, HT-29, 72 h, read-out: Cytotoxicity IC50, HT-29
[3] = test system: MCF-7; assay: MTT cytotoxicity assay, MCF-7; type: cell-based, human; settings: for IC50: Homo sapiens, MCF7, 72 h, read-out: Cytotoxicity IC50, MCF-7; for Cytotoxicity IC50, MCF-7: 72 hours, MTT assay
[4] = MTT cytotoxicity assay, vero cells; type: cell-based, African Green Monkey; settings: African green monkey, Vero cells (normal kidney cells)
[5] = test system: vero cells; assay: MTT cytotoxicity assay, vero cells; type: cell-based, African Green Monkey; settings: for Cytotoxicity IC50, Vero cell: 72 hours, MTT assay
[6] = test system: Pythium insidiosum; settings: compared with amphotericin-B standard; cited from earlier work
[7] = test system: HCT-116, HT-29, MCF-7 and vero cell lines; assay: MTT cytotoxicity assay, stated over all four cell lines; type: cell-based; settings: for IC50: read-out: IC50 range over all cell lines; for Cytotoxicity against all tested cell lines, in words: HCT-116, HT-29, MCF-7 and vero cells
Method in brief: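 Cells grown in RPMI 1640 with 10% FBS, penicillin and streptomycin at 37 °C, 5% CO2. Solvent controls got 1:1 DMSO/EtOH. After exposure, medium replaced with fresh medium containing MTT (0.5 mg mL−1 in PBS) for 2 h. […] Viability % = sample/control (A550−A655) × 100. Four replicates.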

[8] = test system: HepG2 cell line; settings: read-out: Cytotoxicity IC50, HepG2 cell line; cited from earlier work
[9] = test system: HeLa cells; settings: read-out: Cytotoxicity IC50, HeLa cells; ref 9 (Posri et al., 2021); cited from earlier work
[10] = test system: KB; settings: read-out: Cytotoxicity IC50, KB; cited from earlier work
[11] = test system: HeLa; settings: read-out: Cytotoxicity IC50, HeLa; cited from earlier work
[12] = test system: MRC-5; settings: read-out: Cytotoxicity IC50, MRC-5; cited from earlier work

| Compound | IC50 [1] [µM] | Cytotoxicity IC50, HT-29 [2] | IC50 [3] [µM] | IC50 at 72 h [4] [µM] | IC50 [2] [µM] | IC50 [7] [µM] | further results |
| --- | --- | --- | --- | --- | --- | --- | --- |
| COc1cc(OC)c2c(c1)OCC(c1cc(OC)c(OC)cc1OC)C2=O (stereo not drawn) [Compound 10, 5,7,2′,4′,5′-Pentamethoxyisoflavanone] | 30.3 ± 1.15 | Inactive | 73.8 ± 0.77 | 116 ± 20.2 | – | – | Cytotoxicity against normal cells (vero cell line), in words ([5]; vero cell line): weak cytotoxicity; also recorded: weak activity |
| COc1ccc(C2COc3cc(O)ccc3C2)c(O)c1 (single isomer, unassigned; (-)) [(−)-vestitol] | – | – | – | – | – | – | Antifungal activity against Pythium insidiosum [6]: strongest antifungal activity |
| COc1cc(C2COc3cc(O)cc(O)c3C2=O)c(OC)cc1O (stereo not drawn) [Compound 8, 5,7,4′-Trihydroxy-2′,5′-dimethoxyisoflavanone] | 92.7 ± 1.84 | – | 148 ± 1.96 | 93.6 ± 10.2 | 69.9 ± 6.47 | 69 to 147 | – |
| C=C(C)[C@H]1Cc2c(ccc3c2O[C@@H]2COc4cc(OC)c(OC)cc4[C@]2(O)C3=O)O1 [(−)-12α-hydroxyrotenone] | – | – | – | – | – | – | IC50 [8]: 18 ± 1.51 µM |
| COc1cc(OC)c2c(=O)c(-c3cc(OC)c(OC)cc3OC)coc2c1 [Compound 6, 5,7,2′,4′,5′-Pentamethoxyisoflavone] | 178 ± 2.23 | – | 98.5 ± 15.4 | > 269 | 154 ± 12.1 | – | Cytotoxicity against all tested cell lines, in words [7]: weak activity |
| COc1cc(O)c2c(c1)OCC(c1cc(OC)c(OC)cc1OC)C2=NN (stereo not drawn) [Compound 14, 5-Hydroxy-7,2′,4′,5′-tetramethoxyisoflavanone hydrazone] | – | Inactive | – | – | – | – | Cytotoxicity IC50, HCT-116 [1]: Inactive; Cytotoxicity IC50, MCF-7 [3]: Inactive; Cytotoxicity IC50, Vero cell [5]: Inactive; Cytotoxicity against all tested cell lines, in words [7]: inactive |
| CC(C)=CCC/C(C)=C/Cc1c(O)ccc2c1OC[C@H]1c3cc4c(cc3O[C@@H]21)OCO4 [R,R-Velucarpin A] | – | – | – | – | – | – | IC50 [9]: 10.9 ± 0.42 µM |
| COc1cc(O)c2c(c1)OCC(c1cc(OC)c(OC)cc1OC)C2=O (stereo not drawn) [Compound 9, 5-Hydroxy-7,2′,4′,5′-tetramethoxyisoflavanone] | 37.1 ± 1.28 | – | 31 ± 1.89 | 33.5 ± 1.25 | 19.2 ± 1.86 | 19 to 37 | – |
| COc1cc(O)c2c(c1)OCC(c1cc(OC)c(OC)cc1OC)C2=NO (stereo not drawn) [Compound 15, 5-Hydroxy-7,2′,4′,5′-tetramethoxyisoflavanone oxime] | 26.4 ± 0.05 | – | 28.9 ± 3.94 | 29.8 ± 4.85 | 38.6 ± 2.77 | 26 to 38 | – |
| COc1cc(-c2coc3cc(OC(C)=O)cc(O)c3c2=O)c(OC)cc1OC(C)=O [Compound 3, 7,4′-Diacetoxy-5-hydroxy-2′,5′-dimethoxyisoflavone] | – | Inactive | – | 112 ± 12.3 | – | – | Cytotoxicity IC50, HCT-116 [1]: Inactive; Cytotoxicity IC50, MCF-7 [3]: Inactive |
| COc1cc(O)c2c(=O)c(-c3cc(OC)c(OC)cc3OC)coc2c1 [Compound 5, 5-Hydroxy-7,2′,4′,5′-tetramethoxyisoflavone] | 19 ± 0.7 | – | 12.5 ± 0.7 | 13.5 ± 0.84 | 10.8 ± 1.65 | 10 to 19 | – |
| COc1cc(OC)c2c(c1)OCC(c1cc(OC)c(OC)cc1OC)C2 (stereo not drawn) [Compound 11, 5,7,2′,4′,5′-Pentamethoxyisoflavan] | 28.9 ± 3.19 | – | 21.1 ± 2.61 | 31.1 ± 4.99 | 29.38 ± 0.08 | 19 to 37 | – |
| COc1cc(-c2coc3cc(O)cc(O)c3c2=O)c(OC)cc1O [Compound 1, Olibergin A] | 79.2 ± 4.78 | – | 72.1 ± 1.12 | 88.8 ± 4.33 | 32.2 ± 1.73 | – | Cytotoxicity against all tested cell lines, in words [7]: weak activity; IC50 [10]: 48.1 µM; IC50 [11]: 59.8 µM; IC50 [12]: 25 µM |
| 5-Hydroxy-7,4′-dimesyl-2′,5′-dimethoxyisoflavone [Compound 2] | – | Inactive | – | – | – | – | Cytotoxicity IC50, HCT-116 [1]: Inactive; Cytotoxicity IC50, MCF-7 [3]: Inactive; Cytotoxicity IC50, Vero cell [5]: Inactive |
| 7,4′-Dibutoxy-5-hydroxy-2′,5′-dimethoxyisoflavone [Compound 4] | – | Inactive | – | – | – | – | Cytotoxicity IC50, HCT-116 [1]: Inactive; Cytotoxicity IC50, MCF-7 [3]: Inactive; Cytotoxicity IC50, Vero cell [5]: Inactive |
